This note sets out measurements from ChEMBL document CHEMBL4002604, “Evaluation of biological properties of 3,3',4,4'-benzophenonetetracarboxylic dianhydride derivatives and their ability to inhibit hexokinase activity” (2017).

The test system of experiment [1] is P19. Nature of the experiment: Cytotoxicity against undifferentiated mouse P19 cells assessed as metabolic activity at 1 to 100 uM after 72 hrs by resazurin assay relative to control. In kind it is functional. The method, boiled down: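 Metabolic activity by resazurin reduction in undifferentiated (P19SCs) or differentiated (P19dCs) P19 cells. Exposure to 1, 10 or 100 µM for 24, 48 or 72 h. Read-out relative to untreated control. Significance vs control at p<0.05.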
A general note: Alamar Blue is a resazurin reagent that responds to reducing activity.

Experiment [2] concerns P19. Nature of the experiment: Cytotoxicity against undifferentiated mouse P19 cells assessed as cell mass at 1 to 100 uM after 48 hrs by SRB assay relative to control. Format: functional. The method, boiled down:
(§1)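 Cell mass by SRB assay in P19 cells (CRL-1825), either undifferentiated (P19SCs) or differentiated (P19dCs). Cells exposed to 1, 10 or 100 µM for 24, 48 or 72 h. Values expressed relative to untreated control. Means ± SD from at least 4 independent measurements, 6 repeats each. Significance vs control at p<0.05.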
In general terms: Sulforhodamine B stains cellular protein and so reports cell mass.

In experiment [3] the test system is P19. Nature of the experiment: Cytotoxicity against differentiated mouse P19 cells assessed as cell mass at 1 to 100 uM after 48 hrs by SRB assay relative to control. Format: functional. The essentials:
as §1

Experiment [4] concerns P19. As to the kind of experiment: Cytotoxicity against undifferentiated mouse P19 cells assessed as mitochondrial membrane potential at 1 uM after 72 hrs by TMRF dye based fluorescence assay relative to control. In kind it is functional. The essentials:
(§2)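 Undifferentiated (P19SCs) or differentiated (P19dCs) P19 cells incubated 24 or 72 h with 1 or 100 µM. Mitochondrial membrane potential and mitochondrial superoxide levels measured and expressed relative to untreated control. Means ± SD from 4 independent measurements, at least 4 repeats each. Significance at p<0.05.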

The target of experiment [5] is T1, Hexokinase-2 (Homo sapiens) (UniProt P52789).
T1 sequence (whole entry): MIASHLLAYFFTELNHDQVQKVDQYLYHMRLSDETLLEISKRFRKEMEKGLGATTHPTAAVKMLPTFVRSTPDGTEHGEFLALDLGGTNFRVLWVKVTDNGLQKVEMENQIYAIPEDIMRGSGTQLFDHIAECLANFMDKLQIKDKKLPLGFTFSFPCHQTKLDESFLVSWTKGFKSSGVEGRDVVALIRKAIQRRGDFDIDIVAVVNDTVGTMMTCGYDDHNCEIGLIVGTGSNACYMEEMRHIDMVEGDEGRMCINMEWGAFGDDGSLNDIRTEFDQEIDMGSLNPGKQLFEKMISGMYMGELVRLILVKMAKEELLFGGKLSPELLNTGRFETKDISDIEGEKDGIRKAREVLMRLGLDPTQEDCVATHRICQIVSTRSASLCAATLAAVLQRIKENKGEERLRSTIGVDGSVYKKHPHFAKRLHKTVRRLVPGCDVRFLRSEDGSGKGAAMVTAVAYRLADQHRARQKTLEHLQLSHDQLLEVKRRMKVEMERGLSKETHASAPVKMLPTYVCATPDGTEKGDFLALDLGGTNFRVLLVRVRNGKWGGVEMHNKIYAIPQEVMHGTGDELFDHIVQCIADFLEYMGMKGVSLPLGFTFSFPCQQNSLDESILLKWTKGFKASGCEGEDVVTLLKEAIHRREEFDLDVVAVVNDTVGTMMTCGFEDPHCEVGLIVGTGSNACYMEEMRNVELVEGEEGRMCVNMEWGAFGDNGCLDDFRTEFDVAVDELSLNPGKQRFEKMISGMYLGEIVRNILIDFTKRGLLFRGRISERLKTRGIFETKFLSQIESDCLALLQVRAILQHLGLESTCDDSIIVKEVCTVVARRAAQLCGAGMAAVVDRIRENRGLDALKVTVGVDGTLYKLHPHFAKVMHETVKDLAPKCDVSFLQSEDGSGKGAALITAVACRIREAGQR
Nature of the experiment: Inhibition of recombinant human HK2 using [U-14C]-labeled glucose as substrate in presence of ATP and NADP by G6PD enzyme coupled spectrophotometric assay. As to conditions: in the assay text read “glucose” for “[U-14C]-labeled glucose”. The method, boiled down: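 Coupled hexokinase assay at 340 nm following G6P-dependent NADP→NADPH conversion. Enzyme source is freshly prepared, centrifuged undifferentiated P19 lysate supernatant or recombinant human HKII. Buffer: 100 mM Tris-HCl pH 8.0, 0.5 mM EDTA, 10 mM MgCl2, 2 mM glucose, 0.1 mM NADP, 0.1 U/ml G6PD. Preincubated 10 min at 37°C; reaction started with 10 mM ATP. Means ± SD, 4 experiments, at least 4 repeats each.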

The subject of experiment [6] is P19. Nature of the experiment: Cytotoxicity against differentiated mouse P19 cells assessed as mitochondrial superoxide anion level at 1 uM after 24 hrs by MitoSox dye based fluorescence assay relative to control. In kind it is functional. The essentials:
as §2

The subject of experiment [7] is P19. Nature of the experiment: Cytotoxicity against undifferentiated mouse P19 cells assessed as mitochondrial superoxide anion level at 100 uM after 72 hrs by MitoSox dye based fluorescence assay relative to control. Format: functional. The essentials: as §2
For experiment [8], the system named is P19. As to the kind of experiment: Cytotoxicity against undifferentiated mouse P19 cells assessed as mitochondrial superoxide anion level at 1 uM after 24 hrs by MitoSox dye based fluorescence assay relative to control. Format: functional. The method, boiled down: as §2
The test system of experiment [9] is P19. Nature of the experiment: Cytotoxicity against differentiated mouse P19 cells assessed as cell mass at 1 to 100 uM after 72 hrs by SRB assay relative to control. Format: functional. The essentials:
as §1

In the case of `O=C(c1ccc2c(c1)C(=O)N(c1cccc(O)c1)C2=O)c1ccc2c(c1)C(=O)N(c1cccc(O)c1)C2=O`, the Activity with P19 [1] is given as 59.8%; in the experiment on P19 [2], 79.9%; in the experiment with P19 [3], 102.2%; in the experiment on P19 [4], 110.4%; in the experiment on P19 [6], 112.2%; in the experiment on P19 [7] it was 108.3%. Further, the Activity in the experiment with P19 [8] was found to be 83.2%; in the experiment on P19 [9] it was 71.9%. Besides, the inhibition entry in [5] was “Dose-dependent effect”.
